ChEMBL document CHEMBL3045605, “Synthesis and anticancer evaluation of novel 3,5-diaryl-thiazolo[4,5-d]pyrimidin-2-one derivatives” (2013)

Assays:
Type in all cases: functional
CAKI-1 [1] = assay: Anticancer activity against Homo sapiens (human) CAKI-1 cells assessed as cell growth at 10 uM by SRB assay; conditions: read-out: Activity
Summary of the method: (§1)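 NCI 60-cell human tumour panel (nine cancer types) screened at one concentration, 10−5 M. Cell growth estimated by sulforhodamine B protein staining and reported as percent growth of treated cells relative to untreated controls.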

HCT-116 [2] = assay: Anticancer activity against Homo sapiens (human) HCT116 cells assessed as cell growth at 10 uM by SRB assay; conditions: read-out: Activity; summary of the method: as §1
K562 [3] = assay: Anticancer activity against Homo sapiens (human) K562 cells assessed as cell growth at 10 uM by SRB assay; conditions: read-out: Activity; summary of the method: as §1
SR [4] = assay: Anticancer activity against Homo sapiens (human) SR cells assessed as cell growth at 10 uM by SRB assay; conditions: read-out: Activity
Summary of the method: (§2)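 NCI 60-cell human tumour panel (leukemia, melanoma, lung, colon, CNS, breast, ovarian, prostate, renal lines) given a single 10−5 M dose. Growth is expressed as percent growth of treated cells relative to untreated controls, with cell growth/viability estimated by sulforhodamine B protein staining.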

NCI-H522 [5] = assay: Anticancer activity against Homo sapiens (human) NCI-H522 cells assessed as cell growth at 10 uM by SRB assay; conditions: read-out: Activity
Summary of the method: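 Single-dose screen in the NCI 60-human-tumour-cell-line panel (nine cancer types) at 10−5 M. Cell growth was estimated by sulforhodamine B protein staining and reported as percent growth of treated cells relative to untreated controls.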

LOX IMVI = assay: Anticancer activity against Homo sapiens (human) LOXIMVI cells assessed as cell growth at 10 uM by SRB assay; conditions: read-out: Activity; summary of the method: as §1
CCRF-CEM [6] = assay: Anticancer activity against Homo sapiens (human) CCRF-CEM cells assessed as cell growth at 10 uM by SRB assay; conditions: read-out: Activity; summary of the method: as §1
SW-620 [7] = assay: Anticancer activity against Homo sapiens (human) SW620 cells assessed as cell growth at 10 uM by SRB assay; conditions: read-out: Activity; summary of the method: as §2
HT-29 = assay: Anticancer activity against Homo sapiens (human) HT-29 cells by SRB assay
Summary of the method: (§3)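 NCI 60-line panel, five tenfold dilutions from 10−4 to 10−8 M, growth read by sulforhodamine B staining against untreated controls. From the dose–response per line: GI50 (molar concentration giving half growth inhibition), TGI (molar concentration giving total growth inhibition, cytostatic) and LC50 (molar concentration killing 50% of initial cells, cytotoxic).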

SW-620 [8] = assay: Anticancer activity against Homo sapiens (human) SW620 cells by SRB assay
Summary of the method: (§4)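 NCI five-dose follow-up on the 60-line human tumour panel at tenfold dilutions from 10−4 to 10−8 M, with growth read by sulforhodamine B protein assay against untreated controls. For each cell line, GI50 (half growth inhibition), TGI (total growth inhibition) and LC50 (50% death of initial cells) are calculated as molar concentrations.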

ACHN = assay: Anticancer activity against Homo sapiens (human) ACHN cells by SRB assay; summary of the method: as §3
RXF 393 = assay: Anticancer activity against Homo sapiens (human) RXF393 cells by SRB assay
Summary of the method: (§5)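 Five-dose NCI 60-cell-line panel testing at tenfold dilutions from 10−4 to 10−8 M, with growth read by sulforhodamine B protein staining. For each cell line: GI50 is the molar concentration giving half growth inhibition; TGI is total growth inhibition (cytostatic); LC50 is the molar concentration killing 50% of the initial cells (cytotoxic).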

Malme-3M = assay: Anticancer activity against Homo sapiens (human) MALME-3M cells by SRB assay; summary of the method: as §3
Hs-578T = assay: Anticancer activity against Homo sapiens (human) Hs 578T cells by SRB assay; summary of the method: as §3
TK-10 = assay: Anticancer activity against Homo sapiens (human) TK10 cells by SRB assay; summary of the method: as §4
COLO 205 = assay: Anticancer activity against Homo sapiens (human) COLO205 cells by SRB assay; summary of the method: as §3
NCI-H23 = assay: Anticancer activity against Homo sapiens (human) NCI-H23 cells by SRB assay; summary of the method: as §5
UO-31 = assay: Anticancer activity against Homo sapiens (human) UO31 cells by SRB assay; summary of the method: as §4
SNB-19 = assay: Anticancer activity against Homo sapiens (human) SNB19 cells by SRB assay; summary of the method: as §5
SK-MEL-2 = assay: Anticancer activity against Homo sapiens (human) SK-MEL-2 cells by SRB assay; summary of the method: as §5
OVCAR-4 = assay: Anticancer activity against Homo sapiens (human) OVCAR4 cells by SRB assay; summary of the method: as §5
A549 = assay: Anticancer activity against Homo sapiens (human) A549/ATCC cells by SRB assay; summary of the method: as §3
NCI/ADR-RES = assay: Anticancer activity against Homo sapiens (human) NCI/ADR-RES cells by SRB assay; summary of the method: as §5
SK-MEL-28 = assay: Anticancer activity against Homo sapiens (human) SK-MEL-28 cells by SRB assay; summary of the method: as §5
NCI-H460 = assay: Anticancer activity against Homo sapiens (human) NCI-H460 cells by SRB assay; summary of the method: as §5
UACC-62 = assay: Anticancer activity against Homo sapiens (human) UACC62 cells by SRB assay; summary of the method: as §4
SR [9] = assay: Anticancer activity against Homo sapiens (human) SR cells by SRB assay; summary of the method: as §4
KM12 = assay: Anticancer activity against Homo sapiens (human) KM12 cells by SRB assay; summary of the method: as §3
OVCAR-8 = assay: Anticancer activity against Homo sapiens (human) OVCAR8 cells by SRB assay; summary of the method: as §5
HCT-15 = assay: Anticancer activity against Homo sapiens (human) HCT15 cells by SRB assay; summary of the method: as §3
MDA-MB-435 = assay: Anticancer activity against Homo sapiens (human) MDA-MB-435 cells by SRB assay; summary of the method: as §5
OVCAR-3 = assay: Anticancer activity against Homo sapiens (human) OVCAR3 cells by SRB assay; summary of the method: as §5
CAKI-1 [10] = assay: Anticancer activity against Homo sapiens (human) CAKI-1 cells by SRB assay; summary of the method: as §3
OVCAR-5 = assay: Anticancer activity against Homo sapiens (human) OVCAR5 cells by SRB assay; summary of the method: as §5
DU-145 = assay: Anticancer activity against Homo sapiens (human) DU145 cells by SRB assay; summary of the method: as §3
[11] = Anticancer activity against Homo sapiens (human) NCI-322M cells by SRB assay; summary of the method: as §5
[12] = Anticancer activity against Homo sapiens (human) RPMI8266 cells by SRB assay; summary of the method: as §5
CCRF-CEM [13] = assay: Anticancer activity against Homo sapiens (human) CCRF-CEM cells by SRB assay; summary of the method: as §3
EKVX = assay: Anticancer activity against Homo sapiens (human) EKVX cells by SRB assay; summary of the method: as §3
HOP-92 = assay: Anticancer activity against Homo sapiens (human) HOP92 cells by SRB assay; summary of the method: as §3
T47D = assay: Anticancer activity against Homo sapiens (human) T47D cells by SRB assay; summary of the method: as §4
SK-MEL-5 = assay: Anticancer activity against Homo sapiens (human) SK-MEL-5 cells by SRB assay; summary of the method: as §5
HOP-62 = assay: Anticancer activity against Homo sapiens (human) HOP62 cells by SRB assay; summary of the method: as §3
SN12C = assay: Anticancer activity against Homo sapiens (human) SN12C cells by SRB assay; summary of the method: as §5
UACC-257 = assay: Anticancer activity against Homo sapiens (human) UACC257 cells by SRB assay; summary of the method: as §4
SF-295 = assay: Anticancer activity against Homo sapiens (human) SF295 cells by SRB assay; summary of the method: as §5
BT-549 = assay: Anticancer activity against Homo sapiens (human) BT549 cells by SRB assay; summary of the method: as §3
HCT-116 [14] = assay: Anticancer activity against Homo sapiens (human) HCT116 cells by SRB assay; summary of the method: as §3
SF-268 = assay: Anticancer activity against Homo sapiens (human) SF268 cells by SRB assay; summary of the method: as §5
IGROV-1 = assay: Anticancer activity against Homo sapiens (human) IGROV1 cells by SRB assay; summary of the method: as §3
A498 = assay: Anticancer activity against Homo sapiens (human) A498 cells by SRB assay; summary of the method: as §3
PC-3 = assay: Anticancer activity against Homo sapiens (human) PC3 cells by SRB assay; summary of the method: as §5
M14 = assay: Anticancer activity against Homo sapiens (human) M14 cells by SRB assay; summary of the method: as §3
SK-OV-3 = assay: Anticancer activity against Homo sapiens (human) SKOV3 cells by SRB assay; summary of the method: as §5
786-0 = assay: Anticancer activity against Homo sapiens (human) 786-0 cells by SRB assay; summary of the method: as §3
SF-539 = assay: Anticancer activity against Homo sapiens (human) SF539 cells by SRB assay; summary of the method: as §5
MCF7 = assay: Anticancer activity against Homo sapiens (human) MCF7 cells by SRB assay; summary of the method: as §3
U-251 = assay: Anticancer activity against Homo sapiens (human) U251 cells by SRB assay; summary of the method: as §4
K562 [15] = assay: Anticancer activity against Homo sapiens (human) K562 cells by SRB assay; summary of the method: as §3
NCI-H522 [16] = assay: Anticancer activity against Homo sapiens (human) NCI-H522 cells by SRB assay; summary of the method: as §5
SNB-75 = assay: Anticancer activity against Homo sapiens (human) SNB75 cells by SRB assay; summary of the method: as §5

`O=c1sc2c(Cl)nc(-c3ccc(F)cc3)nc2n1-c1ccccc1` showed a growth at 10 µM (CAKI-1 [1]) of 41.8%, a growth at 10 µM (HCT-116 [2]) of 40.5% and a growth at 10 µM (K562 [3]) of 35.8%. It also gave a growth at 10 µM (SR [4]) of 28.6%.
`O=c1sc2c(Cl)nc(-c3ccc(Cl)cc3)nc2n1-c1ccccc1` showed a growth at 10 µM (NCI-H522 [5]) of 5.19%, a growth at 10 µM (LOX IMVI) of 24.4% and a growth at 10 µM (CCRF-CEM [6]) of 33.6%. The growth at 10 µM (HCT-116 [2]) was 29.3%, the growth at 10 µM (K562 [3]) was 34.6% and the growth at 10 µM (SR [4]) was 21.5%. The growth at 10 µM (SW-620 [7]) was 47.6%.
`O=c1[nH]c(-c2ccccc2)nc2c1sc(=O)n2-c1ccccc1` gave a growth at 10 µM (CAKI-1 [1]) of 26.8%.
Work on `Nc1nc2[nH]cnc2c(=S)[nH]1` [THIOGUANINE] yielded a GI50 (HT-29) of 1260 nM, a GI50 (SW-620 [8]) of 3.98 µM and a GI50 (ACHN) of 3.98 µM. For the same compound, the GI50 (RXF 393) was 501 nM, the GI50 (Malme-3M) was 3.16 µM and the GI50 (Hs-578T) was 6.31 µM. For the same compound, the GI50 (TK-10) was 501 nM, the GI50 (COLO 205) was 2510 nM and the GI50 (NCI-H23) was 3.16 µM. For the same compound, the GI50 (UO-31) was 794 nM, the GI50 (SNB-19) was 79.4 µM and the GI50 (SK-MEL-2) was 1580 nM. The GI50 (OVCAR-4) was 5.01 µM, the GI50 (A549) was 5.01 µM and the GI50 (NCI/ADR-RES) was 398 nM. It also gave a GI50 (SK-MEL-28) of 6.31 µM, a GI50 (NCI-H460) of 1000 nM and a GI50 (UACC-62) of 398 nM. The GI50 (SR [9]) was 631 nM, the GI50 (KM12) was 3.16 µM and the GI50 (OVCAR-8) was 398 nM. The GI50 (HCT-15) was 2510 nM, the GI50 (MDA-MB-435) was 501 nM and the GI50 (OVCAR-3) was 1580 nM. It also gave a GI50 (CAKI-1 [10]) of 316 nM, a GI50 (OVCAR-5) of 501 nM and a GI50 (DU-145) of 501 nM. It also gave a GI50 [11] of 25.1 µM, a GI50 [12] of 1260 nM and a GI50 (CCRF-CEM [13]) of 316 nM. The GI50 (EKVX) was 3.98 µM, the GI50 (HOP-92) was 1580 nM and the GI50 (T47D) was 10 µM. It also gave a GI50 (SK-MEL-5) of 2510 nM, a GI50 (HOP-62) of 794 nM and a GI50 (SN12C) of 7.94 µM. It also gave a GI50 (UACC-257) of 6.31 µM, a GI50 (SF-295) of 1260 nM and a GI50 (BT-549) of 1260 nM. It also gave a GI50 (HCT-116 [14]) of 631 nM, a GI50 (SF-268) of 1260 nM and a GI50 (IGROV-1) of 6.31 µM. The GI50 (A498) was 25.1 µM, the GI50 (PC-3) was 3.16 µM and the GI50 (M14) was 631 nM. For the same compound, the GI50 (SK-OV-3) was 501 nM, the GI50 (786-0) was 1580 nM and the GI50 (SF-539) was 631 nM. It also gave a GI50 (MCF7) of 501 nM, a GI50 (U-251) of 10 µM and a GI50 (K562 [15]) of 100 µM. The GI50 (NCI-H522 [16]) was 2000 nM and the GI50 (SNB-75) was 1000 nM.
